MrgX1 allo act: positive allosteric modulators of MrgX1, primary screen, HEK293 cells, Fluo-4 calcium flux; B-score at 10 µM; Mas-related G-protein coupled receptor member X1 (Homo sapiens), Q96LB2; FDSS; hits give high values; AID 588675, 2011; 310,000 tested, 0.63% active;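 active = plate-corrected calcium response at least 3 library SD above typical, normal starting fluorescence, not activating the receptor alone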;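 note: compound read alongside a low EC10 to EC30 dose of BAM8-22 agonist; peak minus trough fluorescence over baseline measured at the second addition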
Target sequence (Q96LB2 whole entry, looked up): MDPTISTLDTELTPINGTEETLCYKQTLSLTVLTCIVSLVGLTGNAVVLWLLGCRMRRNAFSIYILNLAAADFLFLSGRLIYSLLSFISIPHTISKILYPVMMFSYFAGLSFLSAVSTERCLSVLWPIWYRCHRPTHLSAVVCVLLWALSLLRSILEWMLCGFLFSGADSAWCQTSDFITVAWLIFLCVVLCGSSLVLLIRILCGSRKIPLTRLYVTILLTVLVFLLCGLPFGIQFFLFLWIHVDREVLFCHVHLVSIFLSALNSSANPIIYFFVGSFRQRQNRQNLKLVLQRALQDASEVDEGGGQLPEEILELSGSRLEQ
RGS4 pot: RGS4 potentiators or activators, primary screen, cell-based, HEK293 M3R inducible RGS4, calcium flux; B-score at 10 µM; 310,000 tested, 0.92% active; carbachol calcium flux Fluo4; hits give low values;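 active = B-score of the integrated calcium signal more than 4 SD below the library mean, with starting fluorescence not abnormally high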;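 note: negative B-score means reduced calcium response which marks RGS4 activation or potentiation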
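Material: M3R-expressing HEK293 line, RGS4 induced by doxycycline | Schedule: Overnight RGS4 induction, 30 min dye load 37 °C, 20 min compound RT | Measured by: Fluo4 fluorescence kinetic imaging of calcium | Read-out: Integrated calcium ratio converted to B score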
MrgX1 agonist: agonists of human MrgX1 receptor, primary screen, HEK293 cells, Fluo-4 calcium flux. AID 588627, 2011. Mas-related G-protein coupled receptor member X1 (Homo sapiens), Q96LB2. 310,000 tested, 0.44% active. B-score at 10 µM. Fluo-4 calcium fluorescence, agonist mode; hits give high values;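 active = calcium response B-score plate-corrected fluorescence ratio at least 3 library SD, with starting fluorescence B-score inside 5 SD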
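System – MrgX1-expressing HEK293 cells · Incubation – cells plated overnight, dye loaded 0.5 h 37 °C, 0.5 h room temperature · Technique – kinetic Fluo-4 NW fluorescence of intracellular calcium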
MrgX1 antagonist: antagonists of human MrgX1 receptor, primary screen, HEK293 cells, Fluo-4 calcium flux; Mas-related G-protein coupled receptor member X1 (Homo sapiens), Q96LB2; BAM8-22 antagonism; hits give low values; B-score at 10 µM; 310,000 tested, 1.3% active; AID 588676, 2011;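 active = calcium-response B-score plate-corrected more than 3 library SD below zero, starting fluorescence within 5 deviations, no agonist response on first addition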;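 note: peak minus trough fluorescence over baseline after final BAM8-22 challenge near maximal dose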
RGS4 block: RGS4 inhibitors, primary screen, cell-based, HEK293 M3R inducible RGS4, calcium flux; Fluo-4 calcium flux; hits give high values; triggered by carbachol at its EC20; B-score at 10 µM; 310,000 tested, 0.45% active; AID 463165, 2010;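 active = B-score, a plate-corrected calcium signal, over three deviations above library mean, with baseline fluorescence within five deviations of library mean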;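 note: RGS4 expression induced by doxycycline in cells with stable M3 receptor; B-score is computed from the integrated fluorescence ratio over baseline after carbachol; higher B-score means a larger calcium signal and so more RGS4 inhibition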
Target sequence (P49798 whole entry, looked up): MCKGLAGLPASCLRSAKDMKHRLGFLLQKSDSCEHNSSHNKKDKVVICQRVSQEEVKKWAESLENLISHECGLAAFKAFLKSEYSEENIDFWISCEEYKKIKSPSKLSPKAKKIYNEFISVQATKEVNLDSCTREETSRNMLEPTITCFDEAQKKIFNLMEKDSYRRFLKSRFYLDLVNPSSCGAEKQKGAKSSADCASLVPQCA
An asterisk follows results filed as active. Sampled rows, rich in hits. Any-hit rate of the full collection: about 3.5%.

For COc1ccc2c(/C=C/c3cc[n+](C)cc3)c[nH]c2c1 the results were MrgX1 allo act inactive, RGS4 pot inactive, MrgX1 agonist inactive, MrgX1 antagonist -5.8* and RGS4 block inactive.
For COc1ccccc1-c1nnc(SCC(=O)N2CCCC2)o1 the results were MrgX1 allo act inactive, RGS4 pot inactive, MrgX1 agonist inactive, MrgX1 antagonist inactive and RGS4 block inactive.
Screening O=C(Nc1nc(-c2ccc(Cl)s2)cs1)c1cccs1 returned MrgX1 allo act inactive, RGS4 pot inactive, MrgX1 agonist inactive, MrgX1 antagonist inactive and RGS4 block inactive.
`COc1ccc(OC)c(/C=C2\Oc3cc(OCC(=O)N4CCC(C(=O)O)CC4)ccc3C2=O)c1` gave MrgX1 allo act inactive, RGS4 pot inactive, MrgX1 agonist 55*, MrgX1 antagonist inactive and RGS4 block inactive.
For CC(C)NCC(O)c1ccc2ccccc2c1 (configuration not stated) the results were MrgX1 allo act inactive, MrgX1 agonist inactive and MrgX1 antagonist inactive.
`CCN1/C(=C/C(C)=C/c2sc3ccccc3[n+]2CC)Sc2ccccc21` gave MrgX1 allo act inactive, RGS4 pot inactive, MrgX1 agonist inactive, MrgX1 antagonist -6.4* and RGS4 block inactive.
`O=C(Cc1cccc(C(F)(F)F)c1)NCc1cccc(Cl)c1` gave MrgX1 allo act inactive, RGS4 pot inactive, MrgX1 agonist inactive, MrgX1 antagonist inactive and RGS4 block inactive.
For CCc1ccc(C2=CC(c3cc(Br)ccc3F)n3ncnc3N2)cc1 (configuration not stated) the results were MrgX1 allo act 11*, MrgX1 agonist inactive and MrgX1 antagonist inactive.
For COc1ccc(/C=C2/SC(=S)N(CCC(=O)O)C2=O)cc1 the results were MrgX1 allo act inactive, RGS4 pot inactive, MrgX1 agonist 31*, MrgX1 antagonist inactive and RGS4 block inactive.
`CC(C)Cn1c(N)c(C(=O)COC(=O)c2ccc(O)cc2O)c(=O)n(C)c1=O` gave MrgX1 allo act inactive, RGS4 pot inactive, MrgX1 agonist inactive, MrgX1 antagonist inactive and RGS4 block inactive.
`CC(C)NC[C@@H](O)c1ccc(O)c(O)c1` gave MrgX1 allo act inactive, RGS4 pot inactive, MrgX1 agonist 32*, MrgX1 antagonist inactive and RGS4 block inactive.
For Cc1nc(Cc2nnc(SCC(=O)Nc3c(C)cccc3C)o2)cs1 the results were MrgX1 allo act inactive, RGS4 pot inactive, MrgX1 agonist inactive, MrgX1 antagonist inactive and RGS4 block inactive.
`COc1ccc(CCNC(=O)C(=O)NCC2CCCN2S(=O)(=O)c2ccc(OC)cc2)cc1` (configuration not stated) gave MrgX1 allo act inactive, RGS4 pot -7.1*, MrgX1 agonist inactive, MrgX1 antagonist inactive and RGS4 block inactive.
`COC(=O)C1=C(C)NC(C)=C(C(=O)OC)C1c1ccccc1[N+](=O)[O-]` gave MrgX1 allo act inactive, RGS4 pot -8.5*, MrgX1 agonist inactive, MrgX1 antagonist inactive and RGS4 block inactive.
O=C(CCN1C(=O)c2ccccc2S1(=O)=O)NCc1ccccc1Cl was read as RGS4 pot inactive and RGS4 block inactive.
`CCC(C)c1ccc(NC(=O)NCCN2CCCCC2)cc1` (configuration not stated) gave MrgX1 allo act inactive, RGS4 pot inactive, MrgX1 agonist inactive, MrgX1 antagonist inactive and RGS4 block inactive.
COc1cccc(C(=O)Nc2cccc(-c3ccc(N4CCOCC4)nn3)c2)c1OC was read as MrgX1 allo act inactive, RGS4 pot -7.5*, MrgX1 agonist inactive, MrgX1 antagonist inactive and RGS4 block inactive.
COC(=O)C(CC(=O)c1ccc(Br)cc1)n1ccnc1 (configuration not stated) was read as RGS4 pot inactive and RGS4 block 6.6*.
For COc1cc(NC(=O)C2COc3ccccc3O2)c(OC)cc1Cl (configuration not stated) the results were MrgX1 allo act inactive, RGS4 pot inactive, MrgX1 agonist inactive, MrgX1 antagonist inactive and RGS4 block inactive.
For Cc1ccc(/C=C/C(=O)Nc2cccnc2)o1 the results were MrgX1 allo act inactive, RGS4 pot inactive, MrgX1 agonist inactive, MrgX1 antagonist -7.1* and RGS4 block inactive.
For O=C(/C=C/c1cccs1)N1CCC2(CC1)Oc1ccc(Cl)cc1C(=O)C21CC(c2ccc(Cl)cc2)=NO1 (configuration not stated) the results were MrgX1 allo act inactive, RGS4 pot inactive, MrgX1 agonist inactive, MrgX1 antagonist inactive and RGS4 block inactive.
`CCC1=NN(C(=O)c2ccc([N+](=O)[O-])cc2)C(O)(c2ccccc2)C1` (configuration not stated) gave MrgX1 allo act 14*, RGS4 pot inactive, MrgX1 agonist inactive, MrgX1 antagonist inactive and RGS4 block inactive.
Screening C=CCOC(=O)C1=C(C)NC(SCC(N)=O)=C(C#N)C1c1ccc(C)cc1 (configuration not stated) returned MrgX1 allo act inactive, RGS4 pot inactive, MrgX1 agonist inactive, MrgX1 antagonist inactive and RGS4 block inactive.
Screening CN(CCN1CCOCC1)Cc1nc(-c2ccc(Cl)cc2)no1 returned MrgX1 allo act inactive, RGS4 pot inactive, MrgX1 agonist inactive, MrgX1 antagonist inactive and RGS4 block inactive.
`Nc1c(C(=O)N/N=C/c2ccc(F)cc2)oc2nc(-c3ccccc3)cc(-c3ccco3)c12` gave MrgX1 allo act inactive, RGS4 pot inactive, MrgX1 agonist inactive, MrgX1 antagonist -5.4* and RGS4 block inactive.
`O=C(COc1ccccc1Cl)NCCNC(=O)c1ccco1` gave MrgX1 allo act inactive, RGS4 pot inactive, MrgX1 agonist inactive, MrgX1 antagonist inactive and RGS4 block inactive.
For CCCc1sc(N)nc1-c1ccc(Cl)cc1 the results were MrgX1 allo act inactive, RGS4 pot -7.4*, MrgX1 agonist inactive, MrgX1 antagonist inactive and RGS4 block inactive.
Screening CC(C)CCN(C(=O)c1csnn1)C(C(=O)NC1CCCCC1)c1ccc(F)cc1 (configuration not stated) returned MrgX1 allo act inactive, RGS4 pot inactive, MrgX1 agonist inactive, MrgX1 antagonist inactive and RGS4 block inactive.
